The term EC50 denotes the concentration needed to bring the measured effect to its halfway point.

Like-named read-outs stand apart in the source and are kept apart here.

Here are results for 5 compounds from article PMC11377854 (Nature methods, 2024).

Test [1] deals with g5-HT3.0. As to the kind of experiment: Dose-response of sensor fluorescence change. Format: cell-based, cultured rat cortical neurons. The following applies: read-out: EC50 values.
Test [2] concerns g5-HT2m. As to conditions: read-out: EC50 values.
In test [3] the test system is r5-HT1.0. As to the kind of experiment: Dose-response of sensor fluorescence change. The test is classed as cell-based, cultured rat cortical neurons. As to conditions: read-out: EC50 values.
The test system of test [4] is g5-HT3.0. The test is described as follows: Dose-response of sensor fluorescence change. As to conditions: n = 3. The test is classed as cell-based, HEK293T cells.
Test [5] relates to r5-HT1.0. As to the kind of experiment: Dose-response of sensor fluorescence change. The test is classed as cell-based, HEK293T cells. As to conditions: n = 3.
The subject of test [6] is g5-HT2h. As to conditions: read-out: EC50 values.
The test system of test [7] is 5-HT release in mouse dorsal cortex. The test is described as follows: Mesoscopic imaging of optogenetically evoked cortical 5-HT release. The test is classed as in vivo, mice. The following applies: fluoxetine 20 mg/kg i.p., GBR 12909 10 mg/kg i.p. In a few lines:
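In Sert-Cre mice, 300 nl AAV9-EF1a-DIO-ChrimsonR was injected into the DRN (AP −6.1, ML 0, depth 3 mm, 32° AP angle), with an optical fiber 0.2 mm above the site. Mice recovered ≥7 d and were habituated head-fixed over >3 d.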

For test [8], the system named is r5-HT1.0. As to the kind of experiment: Pharmacological specificity of r5-HT1.0 in HEK293T cells. The test is classed as cell-based. As to conditions: compounds 10 μM except RS 100 μM.
Test [9] relates to g5-HT3.0. The test is described as follows: Pharmacological specificity of g5-HT3.0 in HEK293T cells. The test is classed as cell-based. As to conditions: compounds 10 μM except RS 100 μM.
Test [10] has as its system β-arrestin pathway. The test is described as follows: Tango assay. Format: cell-based. The following applies: HTLA cells, 5-HT 0.01 nM to 100 μM.
Test [11] concerns GPCR-mediated Gs pathway. As to the kind of experiment: Luciferase complementation assay. Format: cell-based. As to conditions: HEK293T cells, 5-HT 0.01 nM to 1 mM.

As to `NCCc1c[nH]c2ccc(O)cc12` [5-HT, serotonin (5-hydroxytryptamine)], the EC50 in test [1] is 80 nM; in test [2] it was 2400 nM; in [3], 600 nM; in test [4] it was roughly 150 nM; in [5] it was roughly 790 nM; in test [6], 70 nM.
Turning to `Fc1ccc(C(OCCN2CCN(CCCc3ccccc3)CC2)c2ccc(F)cc2)cc1` [GBR 12909], the “baseline 5-HT levels (g5-HT3.0 signal)” value in [7] is reported as “no effect”.
Consider `COc1cc(N)c(Cl)cc1C(=O)OCCCN1CCCCC1` [RS 23597-190], for which the “block of 5-HT induced response of r5-HT1.0” value in test [8] was “blocked”. Also, the “block of 5-HT induced response of g5-HT3.0” value in [9] is reported as “blocked”.
For the compound `CNCCC(Oc1ccc(C(F)(F)F)cc1)c1ccccc1` (stereo not drawn) [fluoxetine], the “baseline 5-HT levels (g5-HT3.0 signal)” value in test [7] is listed as “gradual increase”.
Turning to “wild-type 5-HTR4: wild-type 5-HTR4 receptor”, the “downstream coupling, β-arrestin pathway” value in test [10] was “high basal activity and robust, dose-dependent coupling”. For the same compound, in test [11], the “downstream coupling, Gs pathway” value is “high basal activity and robust, dose-dependent coupling”.
